MEX-5 binding: C. elegans MEX-5 TCR-2 RNA binding activity | Q9XUB2 | MEX-5/FITC-TCR2 RNA binding, fluorescence polarization; hits give low values | activity score (negative = inhibition of binding), % at 10 µM | 300,000 compounds, 0.38% hits | AID 1832;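 active means inhibition past about -25% in most replicates, and total fluorescence under double the plate's negative control median, limit read from the data; inconclusive means replicates evenly split on the limit, or fluorescence at least double controls; inactive means too little inhibition in most replicates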;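 further: 0% = DMSO and -100% = 5 µM competing unlabeled TCR2 RNA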
PKD1 kinase inh: inhibitors of human PKD1 kinase | Q15139 | PKD1 kinase fluorescence polarization assay | inhibition, % (no concentration beside the values) | 200,000 compounds, 0.056% hits | AID 797
Runt-SMMHC FRET: blocks binding of human RUNX1 Runt domain to CBFb-SMMHC. Q01196+Q13951. 220,000 compounds, 0.74% hits. AID 1434. inhibition, % at 20 µM. Cerulean-Runt/Venus-CBFb-SMMHC FRET ratio 530/480, 1 h;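 active means mean inhibition across duplicate retests at 20 µM reaching about 50%, limit read from the data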;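 further: 0% = DMSO wells and 100% = wells with excess untagged CBFb-SMMHC; inhibitors lower the FRET ratio by blocking Runt binding to CBFb-SMMHC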
RanGTP-Impb inh: disruptors of Ran-importin-beta complex formation – biochemical, FRET, CFP-Ran, YFP-importin-beta, homogeneous, primary screen | cell-free CFP-Ran/YFP-importin-beta FRET ratio | inhibition, % (test concentration not listed) | 300,000 compounds, 1.1% hits | AID 2216;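 active means more than half of the replicate wells show a fall in the fluorescence ratio signal beyond about 16%, limit read from the data, passing the limit was not always enough; inconclusive means exactly half of the replicate wells pass the set limit; inactive means fewer than half of replicates pass the limit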;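 further: 0% = DMSO wells and 100% = Ran loaded with GDP instead of GTP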
EBV gp42 block: inhibitors of Epstein-Barr virus glycoprotein 42 | Fluorescence polarization binding assay, mP read-out | inhibition, % (tested at 21.74 µM) | Q1HVG2 | 220,000 compounds, 0.42% hits
Runt-CBFb FRET: Runt domain-CBFb interaction inhibition | Cerulean-Runt/Venus-CBFb FRET ratio 530/480, 1 h | inhibition, % at 20 µM | 220,000 compounds, 0.46% hits;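 active means inhibition over about 50% at 20 µM in the single-dose screen, limit read from the data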;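 further: 0% = DMSO wells and 100% = excess unlabeled CBFb competitor control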
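System: Cerulean-labeled Runt domain protein | Quantity: 100 nM of each labeled protein | Schedule: 1 h compound exposure, room temperature | Detection: Fluorescence energy transfer, 422 nm excitation, 530/480 nm emission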
Numbers without * were called inactive; u = inconclusive; x = no result shown; + = active, no number. An excerpt weighted towards active compounds, which were near 2% of everything screened. Unless noted, no stated cut-off is given here; in the data, active means inhibition above about 50%; inactive means the rest.

SMILES | MEX-5 binding | PKD1 kinase inh | Runt-SMMHC FRET | RanGTP-Impb inh | EBV gp42 block | Runt-CBFb FRET
O=C(CSc1nc(-c2ccccc2)nc2c1Cc1ccccc1O2)Nc1ccc(C(=O)O)cc1 | x | 0 | -31 | x | 87* | 40
CCOCCCn1c(=N)c(S(=O)(=O)c2ccccc2)cc2c(=O)n3cc(C)ccc3nc21 | -13 | x | x | 160* | x | x
CCCCn1c(NC(=O)c2ccco2)c(S(=O)(=O)c2ccc(C)cc2)c2nc3ccccc3nc21 | 0 | -7 | 46 | 49* | -16 | 4
O=C(CN1C(=O)/C(=C/c2ccco2)SC1=S)Nc1ccc(O)c(C(=O)O)c1 | -8 | x | x | -1 | x | x
COCCn1c(=N)c(S(=O)(=O)c2ccc(F)cc2)cc2c(=O)n3cccc(C)c3nc21 | x | x | x | -3 | x | x
CCOC(=O)C1CCCN(C(=O)Cn2sc3nc(C)cc(C)c3c2=O)C1 (stereo not drawn) | -5 | -1 | 59* | 0 | -12 | -15
O=C(Nn1c(O)c(C=C2N=c3ccccc3=N2)sc1=S)c1ccc(Cl)cc1 | -1 | -2 | -6 | 33* | 43 | 8
O=C(O)c1ccccc1C(=O)Nc1nccs1 | -1 | 4 | 1 | -2 | -20 | 0
C=CCn1c(=N)c(C(=O)OC)cc2c(=O)n3cccc(C)c3nc21 | x | x | 58* | x | x | 52*
Cc1cc2c(c(=O)n1Cc1cccnc1)C(c1cccs1)C(C#N)=C(N)O2 (stereo not drawn) | 2 | -1 | 0 | 5 | -11 | 3
COC(=O)CN(C#N)c1nc(NC(C)C)nc(NC(C)C)n1 | 1 | 0 | 0 | -1 | -9 | 1
COc1ccc(CCNC(=O)c2ccc(CS(=O)Cc3ccc(C)cc3)o2)cc1OC (stereo not drawn) | 1 | x | x | 2 | x | x
N#CC1=C(N)SC(N)=C(C#N)C1c1ccnc2ccccc12 | -6 | 4 | 20 | 23* | -44 | 20
COc1ccc(/C=C2\Oc3cc(OC(=O)N4CCOCC4)ccc3C2=O)cc1 | 3 | x | -1 | 22* | -17 | -18
COCCCn1c(=N)c(C(N)=S)cc2c(=O)n3cccc(C)c3nc21 | -15 | x | x | + | x | x
COc1ccc(C2CC(=O)C(C=NCCCO)=C(O)C2)cc1 (stereo not drawn) | -27* | x | x | 0 | x | x
COC(=O)c1cc2c(=O)n3cccc(C)c3nc2n(Cc2cccnc2)c1=N | x | x | 57* | x | x | 56*
O=C(Nc1ccc(Oc2cccnc2)cc1)C1CCN(Cc2cc(Cl)ccc2O)CC1 | -2 | x | x | -3 | x | x
CCCNc1cc(=S)nc(N)[nH]1 | -3 | x | 22 | 36* | -10 | 36
O=C(O)C(Nc1nc(C(F)(F)F)nc2ccccc12)c1ccccc1 (stereo not drawn) | 3 | x | x | 0 | x | x
N=c1c(S(=O)(=O)c2ccc(Cl)cc2)cc2c(=O)n3ccccc3nc2n1CCN1CCOCC1 | -2 | 5 | 63* | 6 | -4 | 90*
CCC1CCCCN1CCCNC(=O)C1CC(=O)N(CCc2ccccc2)C1 (stereo not drawn) | 1 | x | x | 1 | x | x
CCc1ccc(N=C2NC(=O)/C(=C/c3cc(Br)c(OCC(=O)O)c(OC)c3)S2)cc1 | -11 | x | x | 0 | x | x
COc1ccc(CCn2c(N)c(C#N)c3nc4ccccc4nc32)cc1OC | 4 | -7 | 31 | 7 | 2 | 18
COc1cc(/C=C2\SC(=O)N(Cc3ccc(F)cc3)C2=O)cc([N+](=O)[O-])c1O | -1 | -6 | -13 | -5 | 58* | 0
O=[N+]([O-])c1cccc(-c2cn3nc(-c4ccccc4)c(-c4ccccc4)nc3n2)c1 | -44* | x | 90 | 70* | 72* | 0
COc1ccc(-c2oc3cccnc3c2C#CCO)cc1 | 2 | x | x | 5 | x | x
Cc1cc(C)nc(SCC(=O)c2ccc(F)cc2)n1 | -1 | x | x | 3 | x | x
CN1Cc2sc(N)c(C#N)c2CC1(C)C | -23 | -6 | 82* | 117* | 4 | 89*
